A selection: hits, their analogues and other compounds. The true share with any hit is near 4.1%.
MEKK2mut PB1 HTS: signal of MEK5 binding to mutant human MEKK2 PB1 domain; 0.35% of 290,000 active; bead flow cytometry, Alexa488-MEK5 binding to MEKK2 mutant; percent response, % at 10 µM; in the data active = percent response above about 24%, passing the limit was not always enough
MEKK2 WT-MEK5: raises or lowers MEK5 binding to wildtype human MEKK2 PB1 domain. 1.1% of 290,000 active. Q9Y2U5. binding response (% of control), % at 10 µM. AID 1531. bead flow cytometry, Alexa488-MEK5 binding to MEKK2 WT; actives lie on both sides; in the data active = binding response below about 67% or above about 130%
NS3 helicase inh: inhibitors of Hepatitis C virus NS3 helicase; NS3 helicase DNA unwinding, Cy5 molecular beacon fluorescence; 0.56% of 290,000 active; inhibition, % at 10.9 µM;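 active = inhibition above the mean of all tested compounds plus 3 SD, set per campaign, cut at about 35% in these data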;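 note: 0% = DMSO wells and 100% = thioflavine S control wells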
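Control set: DMSO versus 110 µM thioflavine S; Material: NS3 helicase fragment of HCV; Measured by: Cy5 fluorescence at 0 and 60 min, beacon hairpin quenching; Read-out basis: percent inhibition from t60/t0 fluorescence ratio; Times: reaction time 60 min, 25 °C; Repeats: single replicate; Compound dosing: single dose, 10.9 µM nominal final, DMSO 0.8% final.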
T cruzi repl: T. cruzi replication inhibition; AID 1885; T. cruzi beta-gal in NIH3T3, luminescence, 90 h; 1.4% of 300,000 active; inhibition, % (no concentration beside the values);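 active = mean inhibition across valid replicates above about 55%, limit read from the data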;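 note: signal also drops with host cell toxicity which is not excluded here; 0% = plate median of DMSO wells and 100% = zero luminescence signal; higher percent means less beta-gal luminescence so fewer parasites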
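System: mouse NIH/3T3 fibroblasts infected with β-gal-expressing T. cruzi Tulahuen C4 / Input: NIH/3T3 cells, 5,000 per well / Buffer or medium: Low-serum DMEM with 2% FBS / Probe or stimulus: 5000 reporter trypomastigotes per well / Schedule: ≥90 h infection period, 3 h prior cell attachment / Measured by: GalScreen luminescence, 60 min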
DNA FID counter: displaces DNA intercalator in HCV helicase counter-screen | DNA fluorescent intercalator displacement, fluorescence | 0.17% of 290,000 active | inhibition, % at 7.9 µM; in the data active = inhibition above about 37%;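 note: 0% = vehicle and 100% = reference compound; higher means more ethidium bromide displaced from hairpin DNA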
MEKK3 PB1 HTS: modulators (inhibitors or enhancers) of MEK5 binding to human MEKK3 PB1 domain; Q99759; binding response (% of control), % at 10 µM; 1.4% of 290,000 active; bead-based flow cytometry, Alexa488-MEK5 binding to MEKK3; actives lie on both sides; 0 = blocked by unlabeled MEK5, 100 = vehicle;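 active = binding response more than 3 SD above or below the average of its plate-row segment, actives on both sides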;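 note: Alexa488 bead fluorescence after subtracting the streptavidin-only scavenger bead signal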
Target sequence (Q99759 whole entry, looked up, the tested form may be a part): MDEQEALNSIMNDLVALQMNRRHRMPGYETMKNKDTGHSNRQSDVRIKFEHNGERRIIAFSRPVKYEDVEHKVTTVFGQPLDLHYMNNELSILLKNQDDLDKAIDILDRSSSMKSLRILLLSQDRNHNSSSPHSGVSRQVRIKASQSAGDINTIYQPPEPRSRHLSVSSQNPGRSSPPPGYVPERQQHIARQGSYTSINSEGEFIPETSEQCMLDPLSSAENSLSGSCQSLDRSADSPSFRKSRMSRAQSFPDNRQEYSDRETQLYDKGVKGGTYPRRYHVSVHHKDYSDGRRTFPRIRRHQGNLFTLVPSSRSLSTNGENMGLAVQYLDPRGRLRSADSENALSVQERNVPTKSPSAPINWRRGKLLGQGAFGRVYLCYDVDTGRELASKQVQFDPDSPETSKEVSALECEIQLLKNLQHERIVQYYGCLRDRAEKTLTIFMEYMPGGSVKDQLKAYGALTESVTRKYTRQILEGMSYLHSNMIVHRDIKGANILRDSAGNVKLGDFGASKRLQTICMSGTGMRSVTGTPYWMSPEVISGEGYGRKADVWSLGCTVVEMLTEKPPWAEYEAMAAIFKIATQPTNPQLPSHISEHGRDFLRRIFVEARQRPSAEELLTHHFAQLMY
MEKK2wt confirm: raises or lowers MEK5 binding to wildtype human MEKK2, retest; AID 1892; shares compounds with MEKK3 PB1 HTS; bead flow cytometry, Alexa488-MEK5 binding to MEKK2 WT; actives lie on both sides; 2.4% of 5,900 active; binding response (% of control), % at 10 µM; in the data active = binding response below about 16% or above about 210%; inactive = in between
MEKK2mut-MEK5: signal of MEK5 binding to mutant human MEKK2, retest | shares compounds with MEKK3 PB1 HTS | bead flow cytometry, Alexa488-MEK5 binding to MEKK2 mutant | percent response, % at 10 µM | 2% of 5,900 active; in the data active = percent response mostly above about 71%, no sharp cut-off; inactive = mostly below about 38%;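 note: higher means compound restores mutant binding toward wildtype level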
MEKK3 confirm: confirmation of inhibitors of MEK5 binding to human MEKK3; shares compounds with MEKK3 PB1 HTS; bead flow cytometry, Alexa488-MEK5 binding to MEKK3; active compounds read low; binding response (% of control), % at 10 µM; 1.8% of 5,900 active;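 active = binding response below 72% of control, or above a set upper limit, though filed actives all read lower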;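 note: 100% = DMSO only wells and 0% = binding blocked by excess unlabeled MEK5; lower values mean stronger disruption of MEK5 binding to MEKK3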
An asterisk follows results filed as active; / = no result given; [ ] = another dose, or the depositor's remark.

SMILES	MEKK2mut PB1 HTS	MEKK2 WT-MEK5	NS3 helicase inh	T cruzi repl	DNA FID counter	MEKK3 PB1 HTS	MEKK2wt confirm	MEKK2mut-MEK5	MEKK3 confirm
CC(=O)Nc1ccc(/C(C)=N/NS(=O)(=O)c2ccccc2)cc1	0	107	-7	4	-1	128*	108	5	106
CC(/C=N\NC(=O)CN1CCN(S(=O)(=O)c2ccc(C)cc2)CC1)=C\c1ccccc1	0	107	9	-7	-6	132*	99	-2	106
c1cc2c(cc1C1CCCCC1)c1c3n2CCCNC3CCC1 (stereo unspecified)	18	165*	-49	22	22	93	157	25	104
O=C(CCOc1ccccc1)Nc1ccnn1C1CCN(Cc2ccc(O)cc2)CC1	22	148*	-83	-2	4	109	135	17	105
CCCCCCCCCCCCCCCCn1cc[n+](C)c1	76*	213*	-59	67*	12	113	148	17	100
COc1ccc(S(=O)(=O)N(c2onc(C)c2Cl)S(=O)(=O)c2ccc(OC)c(OC)c2)cc1OC	9	120	1	-6	-1	131*	110	4	102
COc1cc(/C=N/NC(=O)C2c3ccccc3Oc3ccccc32)ccc1O	14	125	4	7	-6	122*	104	0	107
COc1cccc(C(=O)NCCCNC(=O)c2cccc(OC)c2)c1	3	103	4	-6	-10	103	/	/	/
O=C(COC(=O)c1cccc(S(=O)(=O)N2CCOCC2)c1)c1ccccc1	-1	92	12	-7	-30	97	/	/	/
CC(C)c1ccc(NC(=O)c2snc3ccc(Cl)cc23)cc1	-1	105	-3	23	1	130*	103	-3	107
O=[N+]([O-])c1ccc(N2CCN(Cc3ccc([N+](=O)[O-])o3)CC2)cc1	6	109	11	44	13	101	/	/	/
CN(CC(=O)Nc1ccccc1Cl)C(=O)Cn1cc(C(F)(F)F)cc(Cl)c1=O	/	/	/	-2	/	/	/	/	/
O=[N+]([O-])c1nn(-c2ccccc2)n(O)c1=NCc1ccc2c(c1)OCO2	3	102	-9	42	3	102	/	/	/
CCc1cc2ccc(OC)cc2nc1SCC(=O)Nc1cc(C)on1	5	117	8	15	1	123*	98	-1	103
O=c1c(-c2ccc3c(c2)OCCO3)coc2cc(OC3OC(CO)C(O)C(O)C3O)ccc12 (stereo unspecified)	-11	46*[inhibitor]	3	-22	-2	44*[inhibitor]	97	-5	103
O=S(=O)(NC1c2cccc3cccc(c23)C1Sc1ncccn1)c1ccccc1 (stereo unspecified)	0	100	0	24	-11	144*	97	-4	105
Cc1cccc(NC(=O)c2ccc(NCCc3ccccc3)c([N+](=O)[O-])c2)c1	0	107	0	-8	-1	135*	96	-4	99
CN(C)CCNC(=O)/C(=C/c1ccc(-c2ccc(Cl)cc2)o1)NC(=O)c1ccccc1	3	111	-68	26	22	100	/	/	/
O=C(Nc1ccccc1-c1nc2ccccc2[nH]1)c1ccc(N2C(=O)CCC2=O)cc1	-1	96	10	19	-2	93	/	/	/
CCCC(=O)NC(c1ccc(N(C)C)cc1)c1c(O)ccc2ccccc12 (stereo unspecified)	-1	96	-3	2	-7	92	/	/	/
O=C(Nc1cc(Cl)cc(Cl)c1)C(c1ccccc1)N1CCCCC1 (stereo unspecified)	1	122	-12	21	4	153*	118	6	104
CCCCCn1c(=O)[nH]c2cc(C(=O)N3CCN(C(=O)OCC)CC3)ccc2c1=O	6	107	-8	15	-43	106	/	/	/
Cc1ccc(CNS(=O)(=O)c2c(C)[nH]c(C)c2C(=O)N2CCCCC2)cc1	2	101	4	-5	-24	102	/	/	/
CC1CCN(S(=O)(=O)N2CCN(C(=O)c3ccc4c(c3)OCO4)CC2)CC1	-1	99	9	2	-30	100	/	/	/
Cc1ccc(CN2CC(C(=O)N3CCN(S(=O)(=O)c4cccc(F)c4)CC3)CC2=O)cc1 (stereo unspecified)	/	/	/	-6	/	/	/	/	/
SMILES	MEKK2mut PB1 HTS	MEKK2 WT-MEK5	NS3 helicase inh	T cruzi repl	DNA FID counter	MEKK3 PB1 HTS	MEKK2wt confirm	MEKK2mut-MEK5	MEKK3 confirm
CCN1CCc2c(sc(NC(=O)c3cc4ccccc4cc3OC)c2C(N)=O)C1	26*	149*	-42	58*	34	104	131	30	88
Cc1cccc(NS(=O)(=O)c2c(C)n[nH]c2C)c1	-5	90	5	-15	-3	81*[inhibitor]	96	-11	94
O=C(CCC(=O)NCCCc1ccccc1)NCCCc1ccccc1	-2	88	0	5	-29	90	/	/	/
Cc1[nH]c(C)c(S(=O)(=O)N(C)Cc2ccccc2)c1C(=O)N1CCCC1	-3	99	2	-8	-7	98	/	/	/
O=C(NCCCN1CCCCCC1)c1ccc(CS(=O)(=O)Cc2ccccc2F)o1	28*	200*	-44	/	4	83	179	41	75
CCOC(=O)c1c(C)n(C)c2ccc(OC)c(NC(=O)CN3CCC(C(=O)OCC)CC3)c12	-37	55	-7	17	-24	47*[inhibitor]	102	6	102
COc1ccc(NC(=O)CSCC(=O)N(C)CC(=O)Nc2cccc3ccccc23)cc1	/	/	/	-4	/	/	/	/	/
O=C1NC(=O)/C(=C/c2cccc3ccccc23)S1	3	94	11	-1	-20	102	/	/	/
CCCN(CCC)CCNC(=O)C1CCN(S(=O)(=O)c2cccc3nsnc23)CC1	1	108	-3	4	7	102	/	/	/
O=C(NNC(=S)Nc1cccc2ccccc12)c1cccc(Br)c1	-7	85	12	-4	-15	80*[inhibitor]	90	-7	91
Cc1cc(-c2ccc(S(=O)(=O)N(C)Cc3ccccc3)cc2)on1	2	101	16	14	-17	101	/	/	/

Bioassay records: PubChem, several laboratories
